ChEMBL document CHEMBL1121525, “Folate analogues altered in the C9--N10 bridge region. 14. 11-Oxahomofolic acid, a potential antitumor agent” (J Med Chem, 1980)
Values after ≈ are worked out from the molar mass of the structure shown.

Experiments:
Format in all cases: functional, organism-based
Lacticaseibacillus casei [1] = test: Compound was measured for the 50% growth inhibition of Lactobacillus casei MTX resistant microorganism.; details: for IC50: Lacticaseibacillus casei, read-out: I50
Outline: (§1)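 Drug solution concentrations were set either by weight or by UV absorbance at pH 7.4, using extinction coefficients of 9600 at 270 nm or 10 250 at 301 nm. The 7,8-dihydro form was made by treating the potassium salt with excess sodium dithionite at room temperature. The tetrahydro forms came from catalytic or enzymatic reduction.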

Enterococcus faecium [2] = test: Compound was measured for the 50% growth inhibition of Streptococcus faecium ATCC 8043 microorganism.; details: for IC50: Enterococcus faecium, ATCC 8043, read-out: I50
Outline: (§2)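 Growth-inhibition test. The reduced test forms were quantified by UV absorbance at pH 7.4 using a molar absorptivity at 270 or 301 nm. Other forms were quantified by weight. The 7,8-dihydro form was made by excess sodium dithionite reduction of the aqueous potassium salt at room temperature.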

Enterococcus faecium [3] = test: Compound was measured for the 50% growth inhibition of Streptococcus faecium MTX resistant microorganism.; details: for IC50: Enterococcus faecium, read-out: I50; outline: as §2
Lacticaseibacillus casei [4] = test: Compound was measured for the 50% growth inhibition of Lactobacillus casei ATCC 7469 microorganism.; details: for IC50: Lacticaseibacillus casei, ATCC 7469, read-out: I50; outline: as §1

Structure (SMILES) | IC50 (Lacticaseibacillus casei [1]) [ng/mL] | IC50 (Enterococcus faecium [2]) [ng/mL] | IC50 (Enterococcus faecium [3]) [ng/mL] | IC50 (Lacticaseibacillus casei [4]) [ng/mL] | I50 (Lacticaseibacillus casei [1]) [ng/mL] | I50 (Enterococcus faecium [2]) [ng/mL] | I50 (Enterococcus faecium [3]) [ng/mL] | I50 (Lacticaseibacillus casei [4]) [ng/mL]
Nc1nc(O)c2nc(CCOc3ccc(C(=O)NC(CCC(=O)O)C(=O)O)cc3)cnc2n1 (stereo not drawn) | 1000 (≈ 2.19 µM) | 14 (≈ 0.0307 µM) | 260 (≈ 0.57 µM) | 320 (≈ 0.701 µM) |  |  |  | 
Nc1nc(O)c2c(n1)NCC(CCOc1ccc(C(=O)NC(CCC(=O)O)C(=O)O)cc1)=N2 (stereo not drawn) | 700 (≈ 1.53 µM) |  |  | 240 (≈ 0.524 µM) |  |  |  | 
Nc1nc(O)c2c(n1)NCC(CCOc1ccc(C(=O)NC(CCC(=O)O)C(=O)O)cc1)N2 (racemic) |  |  |  |  | 19 | 0.7 | 50 | 10
Nc1nc(O)c2c(n1)NCC(CCOc1ccc(C(=O)NC(CCC(=O)O)C(=O)O)cc1)N2 (stereo in doubt) |  |  |  |  | 64 | 9 | > 200 | 56
CN(Cc1cnc2nc(N)nc(N)c2n1)c1ccc(C(=O)N[C@@H](CCC(=O)O)C(=O)O)cc1 [METHOTREXATE] |  | 0.05 (≈ 0.00011 µM) | 3500 (≈ 7.7 µM) | 0.07 (≈ 0.000154 µM) | > 500000 |  |  | 
